Holding throughout (assay type): functional
One assay deals with Mucor hiemalis. In words: Antimicrobial activity against Mucor hiemalis by serial dilution method. The method in brief:
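Fungal MIC by serial dilution in 96-well plates. Organism cultivated in MYC medium (1.0% phytone peptone, 1.0% glucose, 1.19% HEPES, pH 7.0) at 30 °C, 160 rpm.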

Assay [1] can be described thus: Antimicrobial activity against Arthrobacter rubellus by serial dilution method. The essentials:
(§1)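 MIC by serial dilution in 96-well plates. Test bacteria grown in EBS medium (0.5% peptone, 0.5% glucose, 0.1% meat extract, 0.1% yeast extract, 50 mM HEPES, pH 7.0) at 30 °C with shaking at 160 rpm.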

A further assay has as its system Pimelobacter simplex. In words: Antimicrobial activity against Nocardioides simplex by serial dilution method. The method in brief: as §1
The subject of another assay is Mycobacterium lacticola. Nature of the assay: Antimicrobial activity against Mycobacterium lacticola by serial dilution method. The essentials:
as §1

In assay [2] the test system is Mycolicibacterium diernhoferi. In words: Antimicrobial activity against Mycobacterium diernhoferi by serial dilution method. The essentials:
as §1

The test system of the next assay is Stutzerimonas stutzeri. Nature of the assay: Antimicrobial activity against Pseudomonas stutzeri by serial dilution method. The method in brief:
as §1

The test system of assay [3] is Chromobacterium violaceum. Nature of the assay: Antimicrobial activity against Chromobacterium violaceum by serial dilution method. The method in brief:
as §1

Another assay concerns Escherichia coli. In words: Antimicrobial activity against Escherichia coli expressing mutant TOLC by serial dilution method.

Structures are written as SMILES. ≈ marks a conversion by molar mass, not a printed value.

The source of these data is ChEMBL document CHEMBL2151001, “Indiacens A and B: prenyl indoles from the myxobacterium Sandaracinus amylolyticus” (2012).

For `C=C(C)/C=C/c1cccc2[nH]cc(C=O)c12` [INDIACEN A], the MIC – broadly, the least concentration at which growth counts as inhibited – was 16.6 µg/mL (≈ 78.6 µM) in the assay with Mucor hiemalis; 16.6 µg/mL (≈ 78.6 µM) in assay [1]; 8.3 µg/mL (≈ 39.3 µM) with Pimelobacter simplex; 16.6 µg/mL (≈ 78.6 µM) against Mycobacterium lacticola; 16.6 µg/mL (≈ 78.6 µM) in assay [2]; more than 33 µg/mL against Stutzerimonas stutzeri. In addition, the MIC (in assay [3]; with Escherichia coli) was 16.6 µg/mL (≈ 78.6 µM) in each case.

Regarding `CC(/C=C/c1cccc2[nH]cc(C=O)c12)=C\Cl` [INDIACEN B], the MIC was 16.6 µg/mL (≈ 67.6 µM) with Mucor hiemalis; 0.8 µg/mL (≈ 3.26 µM) in assay [1]; 3.3 µg/mL (≈ 13.4 µM) against Pimelobacter simplex; 33 µg/mL (≈ 134 µM) against Mycobacterium lacticola; more than 33 µg/mL in assay [2]; 33 µg/mL (≈ 134 µM) against Stutzerimonas stutzeri. Further, the MIC (in assay [3]; against Escherichia coli) was 33 µg/mL (≈ 134 µM) each time.
